Entries after “also recorded” stand apart in the source; their conditions may differ. Read-outs that look alike come from different tables or passages of the source.
What was measured:
[1] = Plasma and tumor pharmacokinetics at steady-state in D4M.3A tumor-bearing mice; format: in vivo, C57BL/6J mice; details: 64 mg/kg/day oral, steady-state after 21 days
How it was run: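 Male C57BL/6J mice bearing D4M.3A tumors were pretreated for 21 days with the test compound (succinate salt) at 64 mg/kg orally. Plasma and tumor drug concentrations were then measured at steady state.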

B16.F10 = assay: In vivo tumor growth, B16.F10 syngeneic tumor model; design: species or system C57BL/6J mice; details: combination with anti-PD-1
How it was run: (§1)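 Mice were 6-week-old male C57BL/6J, n = 10 per cohort. Tumor cells were trypsinized and spun 400g for 5 min, then put into the right hind flank: MC38 1 × 10^6 in 50:50 Cultrex:PBS, D4M.3A 1 × 10^6 in PBS, B16.F10 0.5 × 10^6 in HBSS. Test compound given once daily IP or by oral gavage from day 7 (B16.F10), 8 (MC38) or 9 (D4M.3A). Anti-PD-1, 200 μg IP ×3, every other day, 6 h after compound. Caliper volume = w² × l/2. Two-way ANOVA/Bonferroni on last treatment day.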

tumor-infiltrating Tregs = assay: Flow cytometry of tumor-infiltrating Tregs in D4M.3A-injected mice; format: in vivo, C57BL/6J mice; details: combination therapy with anti-PD-1; D4M.3A tumors; mean ± SEM; pooled MPT-0118 and MPT-0308 (n = 16)
PDOTS = assay: Viability of patient-derived organotypic tumor spheroids; format: cell-based, human; details: 5 μM in combination with anti-PD-1, + αIFNγ 10 μg/mL
How it was run: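 Colorectal cancer and melanoma resection samples were made into organotypic spheroids that kept their native immune cells. These were embedded in collagen in a 3D microfluidic device and cultured 5–7 days in DMEM with the test compound (3–5 μM). Arms were ± pembrolizumab 250 μg/mL, each ± anti-human IFNγ 10 μg/mL. Viability was measured by Hoechst 33342/propidium iodide imaging (45 min, 37 °C, 5% CO2) as live cell area. Results were given as percent change versus untreated control.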

circulating Tregs = assay: Circulating Treg frequencies in non-tumor-bearing rats; format: in vivo, Harlan Sprague Dawley rats; details: 30 mg/kg orally, daily, 15 days; female rats; vs vehicle
How it was run: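 Female Harlan Sprague Dawley rats, non-tumor-bearing, received the test compound at 30 mg/kg orally once daily for 15 days, with a vehicle group (n = 5 per cohort). Blood was drawn from the same animals on days −1, 3, 5, 7, 10 and 14. After red cell lysis, samples got viability dye, CD3/CD4/CD8/CD25 surface staining, fixation and permeabilization, and FoxP3 staining. Tregs (CD3+CD4+CD8α−FoxP3+) were counted as % of CD4+ cells and normalized to day −1 (100%). Unpaired t test per time point […].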

D4M.3A = assay: In vivo tumor growth, D4M.3A syngeneic tumor model; design: species or system C57BL/6J mice; details: for tumor growth, comparison of both salt forms: 32 mg/kg IP, QD, D4M.3A tumor-challenged mice, with and without anti-PD-1; for tumor growth, combination effect: combination with anti-PD-1, D4M.3A model; for tumor growth response: monotherapy, poorly immunogenic D4M.3A model, high doses of MPT-0118 or MPT-0308
How it was run: as §1

Tregs [2] = details: mice; 8 mg/kg twice a day IP and 16 mg/kg every day IP; cited from earlier work
pKa = format: physicochemical
Caco-2 = Caco-2 permeability; format: in vitro ADME; details: Caco-2 assay
P-gp = P-gp (Homo sapiens, UniProt P08183); assay: MDCK-MDR1 permeability; format: in vitro ADME
[3] = Octanol-water partition coefficient; format: physicochemical
Aqueous solubility = format: physicochemical
[4] = Plasma pharmacokinetics in male C57BL/6J mice after a single dose; format: in vivo; details: non-tumor-bearing animals
MALT1 [5] = details: cited from earlier work
Tregs [6] = details: rats; efficacious treatment; cited from earlier work
Tregs [7] = details: dogs; efficacious treatment; cited from earlier work
MC38 = assay: In vivo tumor growth, MC38 syngeneic tumor model; design: species or system C57BL/6J mice
How it was run: as §1

[8] = tested on: D4M.3A murine melanoma tumor spheroids; assay: Viability of cell-line-derived D4M.3A tumor spheroids; format: cell-based, mouse; details: doses up to 10 μM; day 4
How it was run: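 D4M.3A cell-line-derived tumor spheroids were embedded in collagen in a 3D microfluidic device (gel set 30 min, 37 °C). They were cultured in DMEM with the test compound at 0.3–10 μM for 4 days. Live/dead staining used Hoechst 33342/propidium iodide (45 min, 37 °C, 5% CO2), followed by fluorescence imaging and total raw cell area per dye. Live signal was expressed as percent change or log2 fold change relative to untreated control.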

MC38 MDOTS = assay: Viability of MC38 MDOTS; format: cell-based, mouse; details: day 6
How it was run: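 MC38-derived spheroids kept their resident immune cells. They were mixed with collagen, loaded into the central gel region of a 3D microfluidic device, and set for 30 min at 37 °C. They were then hydrated with DMEM containing test compound 3 μM ± anti-mouse IFNγ 10 μg/mL, or anti-IFNγ alone, for 6 days. Viability was read by Hoechst 33342/propidium iodide staining (45 min, 37 °C, 5% CO2) and fluorescence imaging of total cell area per dye. Live signal was expressed as percent or log2 fold change versus control.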

MALT1 [9] = biological target: T1, MALT1 (Mus musculus, UniProt Q2TBA3); assay: MALT1-cleaved CYLD-ct flow cytometry assay in murine CD4+ T cells; format: cell-based; details: for MALT1 inhibition: murine CD4+ T cells
T1 sequence (Q2TBA3 1-832): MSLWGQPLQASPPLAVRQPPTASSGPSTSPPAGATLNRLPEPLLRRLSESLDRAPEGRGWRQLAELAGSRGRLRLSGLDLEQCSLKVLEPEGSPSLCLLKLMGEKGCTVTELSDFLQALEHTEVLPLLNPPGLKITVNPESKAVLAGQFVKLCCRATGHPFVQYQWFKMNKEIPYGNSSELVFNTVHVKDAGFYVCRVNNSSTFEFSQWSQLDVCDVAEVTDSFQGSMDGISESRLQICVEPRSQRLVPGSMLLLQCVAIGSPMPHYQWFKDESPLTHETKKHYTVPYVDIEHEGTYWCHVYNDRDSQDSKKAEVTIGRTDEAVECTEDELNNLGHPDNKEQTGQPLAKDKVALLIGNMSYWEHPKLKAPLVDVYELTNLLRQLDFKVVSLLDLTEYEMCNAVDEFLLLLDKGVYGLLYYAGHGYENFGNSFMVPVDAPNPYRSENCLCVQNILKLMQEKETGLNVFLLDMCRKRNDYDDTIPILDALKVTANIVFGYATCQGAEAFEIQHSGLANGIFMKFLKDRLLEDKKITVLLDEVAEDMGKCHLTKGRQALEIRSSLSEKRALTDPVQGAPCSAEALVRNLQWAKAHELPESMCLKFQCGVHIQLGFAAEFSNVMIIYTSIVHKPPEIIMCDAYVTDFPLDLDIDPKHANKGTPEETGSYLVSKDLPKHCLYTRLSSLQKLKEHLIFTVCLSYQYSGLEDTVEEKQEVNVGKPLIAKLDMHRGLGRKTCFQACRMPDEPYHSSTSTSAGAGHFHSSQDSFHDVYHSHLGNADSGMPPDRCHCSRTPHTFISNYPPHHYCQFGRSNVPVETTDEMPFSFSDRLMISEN
How it was run: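 Murine CD4+ T cells were treated with a dose titration of the test compound or DMSO, then stimulated with PMA plus ionomycin. MALT1 activity was read by flow cytometry as the CYLD C-terminal cleavage product. Detection used the in-house neoepitope monoclonal 25F10, which recognizes both human and mouse cleaved CYLD. Median fluorescence intensity was compared with DMSO-treated cells. n = 3, mean ± SEM.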

Sequence of P-gp (P08183 whole entry): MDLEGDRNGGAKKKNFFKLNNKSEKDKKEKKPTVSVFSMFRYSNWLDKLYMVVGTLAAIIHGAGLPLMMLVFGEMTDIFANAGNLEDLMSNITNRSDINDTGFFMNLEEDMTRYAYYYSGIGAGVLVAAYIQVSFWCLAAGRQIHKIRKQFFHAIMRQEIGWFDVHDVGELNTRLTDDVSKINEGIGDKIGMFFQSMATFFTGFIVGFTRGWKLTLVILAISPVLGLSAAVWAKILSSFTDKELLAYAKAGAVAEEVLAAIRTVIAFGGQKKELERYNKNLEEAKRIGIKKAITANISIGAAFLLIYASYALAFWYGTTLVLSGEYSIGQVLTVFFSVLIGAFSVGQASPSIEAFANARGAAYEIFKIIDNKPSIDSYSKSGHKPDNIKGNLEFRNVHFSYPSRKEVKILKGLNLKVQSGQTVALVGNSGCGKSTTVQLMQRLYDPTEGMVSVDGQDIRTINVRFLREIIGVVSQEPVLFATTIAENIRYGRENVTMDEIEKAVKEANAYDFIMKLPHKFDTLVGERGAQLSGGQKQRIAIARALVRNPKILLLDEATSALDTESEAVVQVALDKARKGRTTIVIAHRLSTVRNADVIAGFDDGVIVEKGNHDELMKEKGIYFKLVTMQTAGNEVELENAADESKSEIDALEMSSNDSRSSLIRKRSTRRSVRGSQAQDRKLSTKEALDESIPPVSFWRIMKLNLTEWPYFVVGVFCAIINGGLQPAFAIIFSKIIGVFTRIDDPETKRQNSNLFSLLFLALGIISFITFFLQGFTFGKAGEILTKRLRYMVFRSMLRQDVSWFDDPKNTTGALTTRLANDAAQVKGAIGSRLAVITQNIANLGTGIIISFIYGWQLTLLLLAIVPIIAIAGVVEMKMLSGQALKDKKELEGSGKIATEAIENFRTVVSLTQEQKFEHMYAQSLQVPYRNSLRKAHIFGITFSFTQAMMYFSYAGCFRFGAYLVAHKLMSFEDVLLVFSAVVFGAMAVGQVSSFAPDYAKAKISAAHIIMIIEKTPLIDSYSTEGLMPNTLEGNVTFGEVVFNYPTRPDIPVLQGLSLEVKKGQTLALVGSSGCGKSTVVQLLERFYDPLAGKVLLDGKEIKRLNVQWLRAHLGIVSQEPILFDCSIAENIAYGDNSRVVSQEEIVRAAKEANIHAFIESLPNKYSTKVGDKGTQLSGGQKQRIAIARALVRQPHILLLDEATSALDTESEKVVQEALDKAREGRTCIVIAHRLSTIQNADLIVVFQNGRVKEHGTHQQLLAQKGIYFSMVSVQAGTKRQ

Structure (SMILES): CN1CCC[C@H](CN2c3ccccc3Sc3ccccc32)C1.O=C(O)CCC(=O)O [MPT-0118, (S)-mepazine succinate]
- peak concentrations in mouse plasma [1]: ≤ 1.3 µM
- drug concentrations in tumor tissue ([1]; over the following 24 hours): 3000 to 10000 nM
- tumor growth, combination effect (B16.F10): clear synergy
- frequency of IFNγ+ Tregs (percentage of total tumor-infiltrating Tregs) (tumor-infiltrating Tregs): 8.9 ± 1.01%
- effects on PDOTS with anti-IFNγ neutralizing antibody (PDOTS): reversed
- circulating Treg frequencies (circulating Tregs): No change; also recorded: no effect
- tumor growth, comparison of both salt forms (D4M.3A): comparable effects on tumor growth
- tumor growth, combination effect (D4M.3A): clear synergy
- tumor growth response (D4M.3A): consistently responded

Structure (SMILES): CN1CCCC(CN2c3ccccc3Sc3ccccc32)C1 (racemic) [mepazine racemate, mepazine]
- Treg frequencies in peripheral blood (Tregs [2]): no effect

Structure (SMILES): CN1CCC[C@H](CN2c3ccccc3Sc3ccccc32)C1 [(S)-mepazine]
- pKa (pKa): 9.2
- mean apparent AB permeability coefficient (Caco-2): 13.73 ± 0.15 × 10^−6 cm/s
- P-gp substrate (P-gp): not a P-gp substrate
- logP [3]: 5.29
- solubility (in words) (Aqueous solubility): apparent pH-dependent solubility
- Tmax [4]: ≤ 2 h

Structure (SMILES): CO[C@@H](C)c1c(NC(=O)Nc2ccnc(C(F)(F)F)c2)cnc2cc(Cl)nn12 [MLT-943]
- IC50 (MALT1 [5]): < 0.01 µM
- Treg numbers (Tregs [6]): rapid reduction of Tregs
- pathology developing after Treg reduction (Tregs [6]): reversible immune dysregulation, polyendocrinopathy, enteropathy, X-linked (IPEX)-like pathology
- Treg numbers (Tregs [7]): rapid reduction of Tregs

Structure (SMILES): CN1CCC[C@H](CN2c3ccccc3Sc3ccccc32)C1.Cl [MPT-0308, (S)-mepazine hydrochloride]
- tumor growth, combination effect (B16.F10): clear synergy
- frequency of IFNγ+ Tregs (percentage of total tumor-infiltrating Tregs) (tumor-infiltrating Tregs): 8.9 ± 1.01%
- tumor growth, combination effect (MC38; high dose in combination with anti-PD-1, MC38 model): additive effect
- tumor growth (MC38; monotherapy, immunogenic MC38 model): significant inhibition of tumor growth
- viability of tumor spheroids lacking immune cells and tumor stroma [8]: not affected
- antitumor activity in MDOTS with anti-IFNγ neutralizing antibody (MC38 MDOTS; 3 μM + anti-mouse IFNγ 10 μg/mL): reversed
- antitumor activity in MDOTS (MC38 MDOTS; 3 μM): active
- MALT1 inhibition (MALT1 [9]; 3 μM): roughly 75%
- MALT1 inhibition (MALT1 [9]; 10 μM): ~95%
- IC50 (MALT1 [9]; read-out: IC50 (MALT1-cleaved CYLD-ct), murine splenic CD4+ T cells stimulated with PMA/ionomycin): 1.13 µM
- tumor growth, comparison of both salt forms (D4M.3A): comparable effects on tumor growth
- tumor growth, combination effect (D4M.3A): clear synergy
- tumor growth response (D4M.3A): consistently responded

From PMC10195017 (Journal of Immunotherapy and Precision Oncology, 2023)
